In the library only some 3.7% were active in any assay of this set; here they are far more common.
hERG rescue: hERG rescue from dofetilide block, primary screen, cell-based, CHO-hERG, FluxOR thallium flux, dofetilide IC70. Voltage-gated inwardly rectifying potassium channel KCNH2 (Homo sapiens), Q12809. dofetilide IC70 present. activation (rescue from dofetilide block), less the hit threshold, % at 10 µM. 310,000 compounds, 0.51% hits;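 active = activation above the mean of controls blocked by dofetilide plus 5 SD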;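 note: thallium influx through hERG after potassium depolarization seen as dye fluorescence rise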
KCNQ1 act: potentiators or activators of KCNQ1 channel, primary screen, cell-based, thallium flux, high-throughput | Potassium voltage-gated channel subfamily KQT member 1 (Homo sapiens), P51787 | CHO-K1 KCNQ1, thallium flux FluxOR fluorescence; active compounds read high | B-score at 10 µM | 310,000 compounds, 0.35% hits;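 active = fluorescence ratio B-score, a plate-corrected score, at least three library SD, with initial intensity B-score within 5 SD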
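assay system = KCNQ1-transfected CHO-K1 cells | medium = assay buffer with matched DMSO | probe or stimulus = depolarizing K+/Tl+ stimulus, K2SO4 and Tl2SO4 each 12.5 mM in 5x stock | dosing = single dose | incubation = dye 90 min, compound 20 min, room temperature | detection = kinetic FluxOR fluorescence, 10 s baseline plus 110 s post-stimulus | evaluation = ratio B score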
KCNQ1 block: inhibitors of human KCNQ1 channel, primary screen, cell-based, thallium flux, high-throughput; B-score at 10 µM; AID 2642, 2010; 310,000 compounds, 1.3% hits; CHO-K1 KCNQ1, FluxOR thallium flux fluorescence; active compounds read high;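 active = compounds whose thallium flux B-score, printed positive for inhibition, exceeds three library SD while starting fluorescence stays within three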;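 note: channel opened by potassium depolarization with thallium stimulus after 20 min compound exposure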
KCNK9 inh: KCNK9 potassium channel inhibitors, primary screen, HEK293 cells, thallium flux; B-score at 10 µM; Potassium channel subfamily K member 9 (Homo sapiens), Q9NPC2; FluxOR thallium flux fluorescence; active compounds read low; AID 488922, 2010; 310,000 compounds, 1.2% hits;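 active = ratio B-score over 3 SD below the library mean, with starting fluorescence within 5 SD of its mean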;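 note: negative B-score means less thallium flux so channel inhibition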
Kir21 inh: inhibitors of mouse Kir2.1 inward-rectifier potassium channel; B-score at 10 µM; Inward rectifier potassium channel 2 (Mus musculus), P35561; HEK293-Kir2.1, FluxOR thallium flux fluorescence; active compounds read low; AID 1672, 2009; 310,000 compounds, 0.85% hits;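 active = fluorescence ratio B-score at or below minus 3 SD of library scores, with starting-brightness B-score within 2 SD, cut at about -4.2 in these data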;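 note: channel flux triggered by added potassium and thallium sulfate stimulus; B-score of peak minus minimum fluorescence over baseline after thallium stimulus; more negative B-score means stronger Kir2.1 block with less thallium influx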
Target sequence (P35561 whole entry, looked up): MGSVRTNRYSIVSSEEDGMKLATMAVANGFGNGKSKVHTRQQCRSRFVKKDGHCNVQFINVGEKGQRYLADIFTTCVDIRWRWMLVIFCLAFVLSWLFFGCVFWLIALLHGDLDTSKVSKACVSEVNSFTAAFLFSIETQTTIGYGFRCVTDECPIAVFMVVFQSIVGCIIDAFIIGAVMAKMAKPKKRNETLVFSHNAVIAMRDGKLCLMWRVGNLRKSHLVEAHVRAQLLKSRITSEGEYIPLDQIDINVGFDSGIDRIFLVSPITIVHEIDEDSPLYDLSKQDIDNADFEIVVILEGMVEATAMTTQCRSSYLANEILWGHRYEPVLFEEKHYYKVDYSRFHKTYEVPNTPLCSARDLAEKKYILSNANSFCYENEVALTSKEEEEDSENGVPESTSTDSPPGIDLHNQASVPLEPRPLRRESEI
KCNK3 block: human KCNK3 channel inhibitors, primary screen, CHO cells, FluxOR thallium flux, B-score. Potassium channel subfamily K member 3 (Homo sapiens), O14649. FluxOR fluorescence; active compounds read low. B-score at 10 µM. 340,000 compounds, 0.84% hits;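 active = B-score under library mean minus 4 SD, starting fluorescence ratio at most library mean plus 5 SD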;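 note: more negative B-score means stronger inhibition of thallium flux through KCNK3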
KCNK3 confirm: retest of human KCNK3 channel inhibitors, confirmation, CHO cells, FluxOR thallium flux, triplicate. shares compounds with KCNK3 block. FluxOR fluorescence; 0% buffer, 100% carvedilol maximal block. ratio percent of control, % at 10 µM. 2,400 compounds, 99% hits;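 active = ratio percent of control, averaged over triplicates, above buffer control mean plus 5 SD, cut at about 64% in these data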;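 note: ratio is the fluorescence rise from min to max over baseline after thallium stimulus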
KCNK3 noninduced: thallium flux inhibition in non-induced cells, primary screen, counter-screen for KCNK3 inhibitor project, cell-based, non-induced KCNK3 line, FluxOR thallium, triplicate | shares compounds with KCNK3 block | non-induced KCNK3 parental cells; active compounds read low | thallium flux ratio (lower = more inhibition) at 10 µM | 2,400 compounds, 40% hits | AID 651747, 2012;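 active = thallium flux ratio, averaged over three wells, more than 5 SD below the buffer control mean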;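 note: host cells are CHO cells without KCNK3 induction; ratio is peak minus trough fluorescence over baseline then normalized to buffer controls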
Active calls of the source: *; i = inactive; . = no result shown.

SMILES | hERG rescue | KCNQ1 act | KCNQ1 block | KCNK9 inh | Kir21 inh | KCNK3 block | KCNK3 confirm | KCNK3 noninduced
COc1ccc(OC)c(/C=C/C(=O)N2CCCc3ccccc32)c1 | -10.5 | i | i | i | 0.01 | -11.2* | 113.3* | i
O=C(Nc1ccccc1N1CCOCC1)c1cccc(NS(=O)(=O)c2ccc(F)c(F)c2)c1 | -10.4 | i | i | i | -1.22 | -8.73* | 94.3* | 0.159*
CC(=O)N1c2ccc(S(=O)(=O)N3CCCCC3)cc2CC1C(=O)Nc1cccc(C)c1 (stereo not drawn) | -7.8 | i | i | i | -1.69 | -11.2* | 95.0* | i
CCOCCCNC(=O)/C(C#N)=C/c1ccc(Cl)c([N+](=O)[O-])c1 | -21.7 | i | i | i | 0.92 | -9.07* | 122.3* | 0.121*
C[C@H](NC(N)=O)C(=O)N1CCN(S(=O)(=O)c2ccc3ccccc3c2)CC1 | -6.0 | i | i | i | 0.72 | i | . | .
Cc1onc(-c2ccccc2)c1-c1ccnn1S(=O)(=O)c1ccc(Cl)cc1 | -10.6 | i | i | i | -3.62 | -9.43* | 103.3* | i
N#Cc1c(-c2ccc(Cl)cc2)n(O)c2ccccc12 | . | . | . | . | . | i | . | .
O=C(NC1CCCCC1)C(c1cccs1)N(C(=O)Cc1c[nH]c2ccccc12)c1ccc(F)cc1 (stereo not drawn) | -9.4 | i | i | i | 0.41 | i | . | .
O=C(NCc1ccncc1)c1ccccc1Nc1ccc(SC(F)F)cc1 | -1.9 | i | i | i | -0.53 | i | . | .
CCN(CC)C(=O)Oc1nnc(SC(C)C)n1-c1ccc(Cl)cc1 | -10.2 | i | i | i | -1.11 | -9.58* | 86.3* | i
Cc1cc(C)cc(N(CC(=O)NC2CCCC2)C(=O)CCC(=O)Nc2cc(C)ccn2)c1 | -6.9 | i | i | i | -2.11 | i | . | .
Cc1cc(C)nc(NS(=O)(=O)c2ccc(NC(=O)C3(c4ccc([N+](=O)[O-])cc4)CCCC3)cc2)n1 | -5.4 | i | i | i | 0.68 | i | . | .
O=C(COC(=O)c1ccc(O)cc1)Nc1cccc(S(=O)(=O)N2CCCCC2)c1 | -15.8 | i | i | i | -0.37 | i | . | .
COc1ccc(NC2c3ccccc3C(=O)N2c2ccccn2)cc1Cl (stereo not drawn) | -8.4 | i | i | -7.49* | 1.75 | -10.7* | 112.0* | i
COc1ccc(N2CCN(C(=O)Cc3cccs3)CC2)cc1 | 3.1 | i | i | i | -0.15 | -9.47* | 75.0* | i
CCn1c(COc2ccc(C)cc2)nc2ccccc21 | -5.1 | i | i | i | -0.75 | -12* | 111.7* | i
O=c1c2ccccc2nnn1CCO | -5.7 | i | i | i | 1.1 | i | . | .
CN(Cc1cnc2nc(N)nc(N)c2n1)c1ccc(C(=O)NC(CCC(=O)O)C(=O)O)c2ccccc12 (stereo not drawn) | . | . | . | . | . | i | . | .

Screens from PubChem BioAssay.
